Screens as filed in PubChem BioAssay.
Only some compounds are listed: those with a hit (about 5.9% of all), similar ones and a draw of the others.
Lung fibro prol – blocks proliferation of human lung fibroblasts | LL 47 human lung fibroblast viability, ATP luminescence; active compounds read low | viability, % at 10 µM | 1.1% of 85,000 active;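 active = viability at or below 50% in the single dose screen; inactive = viability above 50%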;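 note: compound exposure lasted 72 h before the ATP readout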
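Material: human LL 47 lung fibroblast cells; quantity: 1,150 cells/well; medium: IMEM plus 15% FBS; doses: 0.1% DMSO in all compound wells; timing: overnight attachment after seeding, then 72 h compound exposure at 37 °C; detection: CellTiter-Glo luminescence; measure: % viability of median cell-only signal; controls: cell-only wells, no compound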
HUVEC prolif 384 – human endothelial cell proliferation inhibition; 1.1% of 86,000 active; viability, % at 10 µM (by protocol); AID 648; HUVEC proliferation, CellTiter-Glo luminescence, 72 h; active compounds read low;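 active = viability at or below 30%; inactive = viability above 30%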
MT1-MMP txn act – MT1-MMP promoter transcription activation. HT1080 MT1-MMP promoter luciferase reporter, luminescence, overnight; active compounds read high. activation factor at 10 µM. 0.16% of 86,000 active. AID 750;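 active = activation factor of at least 2 for MT1-MMP transcription at 10 µM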
Jurkat viability – cytotoxic compounds reducing Jurkat cell viability | Jurkat E6.1 viability, ATP luminescence, 48 h | inhibition, % at 4 µM | 1.2% of 56,000 active | AID 463;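 active = inhibition above the mean inhibition of all tested compounds plus 3 SD, cut at about 28% in these data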
PTK2B oligo ant – blocks oligomerization of human Pyk2 in cells; Q293 cells, Pyk2 FERM NanoBiT luminescence; active compounds read low; z-score (the deposit names both 25 µM and 10 µM); 0.83% of 99,000 active;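 active = Z-score of -3 or lower, scaled per plate to the spread of control and sample wells; inactive = z-score above -3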;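 note: negative z-score means lost luminescence so less FERM oligomerization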
Target sequence (Q14289 whole entry, looked up): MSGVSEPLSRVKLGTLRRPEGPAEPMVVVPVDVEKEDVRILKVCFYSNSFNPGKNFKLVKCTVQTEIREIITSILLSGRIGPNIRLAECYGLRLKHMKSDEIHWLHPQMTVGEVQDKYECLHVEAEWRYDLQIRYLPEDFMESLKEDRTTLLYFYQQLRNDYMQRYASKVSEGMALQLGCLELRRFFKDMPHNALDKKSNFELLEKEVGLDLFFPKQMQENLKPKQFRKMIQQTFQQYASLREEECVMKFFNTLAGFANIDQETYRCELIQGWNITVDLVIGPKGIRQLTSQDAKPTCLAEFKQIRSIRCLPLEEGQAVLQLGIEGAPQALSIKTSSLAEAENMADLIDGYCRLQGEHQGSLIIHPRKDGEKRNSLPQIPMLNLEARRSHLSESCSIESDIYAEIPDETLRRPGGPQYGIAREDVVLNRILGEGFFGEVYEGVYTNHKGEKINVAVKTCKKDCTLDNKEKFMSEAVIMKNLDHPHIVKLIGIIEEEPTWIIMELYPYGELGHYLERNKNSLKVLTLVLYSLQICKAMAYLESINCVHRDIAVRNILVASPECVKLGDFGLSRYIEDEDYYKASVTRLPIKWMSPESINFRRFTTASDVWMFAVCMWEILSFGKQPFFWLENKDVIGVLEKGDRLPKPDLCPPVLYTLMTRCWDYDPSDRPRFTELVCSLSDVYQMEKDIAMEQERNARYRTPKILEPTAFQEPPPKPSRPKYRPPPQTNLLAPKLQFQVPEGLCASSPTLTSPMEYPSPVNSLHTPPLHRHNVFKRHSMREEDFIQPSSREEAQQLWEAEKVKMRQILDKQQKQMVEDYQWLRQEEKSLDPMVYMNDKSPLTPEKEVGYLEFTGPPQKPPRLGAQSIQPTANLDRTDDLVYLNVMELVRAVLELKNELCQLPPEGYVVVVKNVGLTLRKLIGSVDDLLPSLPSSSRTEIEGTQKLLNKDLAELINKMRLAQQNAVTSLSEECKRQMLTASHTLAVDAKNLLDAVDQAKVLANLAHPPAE
H69AR inhibit – blocks growth of human H69AR lung tumor cells. viability, % at 10 µM. AID 598. 6% of 85,000 active. H69AR lung tumor viability, ATP luminescence, 72 h; active compounds read low;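 active = viability at or below 40%; inactive = viability above 40%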;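 note: multidrug resistant small cell line overexpressing MRP-1 efflux transporter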
Numbers stand for hits; i = inactive; nt = no result shown.

SMILES	Lung fibro prol	HUVEC prolif 384	MT1-MMP txn act	Jurkat viability	PTK2B oligo ant	H69AR inhibit
COc1cccc(NC(=O)COc2ccc(N3CC(C(=O)NCC(C)C)CC3=O)cc2)c1 (centres undefined)	i	i	i	i	i	i
Oc1ccc(CN2CCc3ccccc3C2)c2cccnc12	13	i	i	nt	i	38
CC(C)C1O/C(=N/C(=O)Nc2ccc(Cl)c(Cl)c2)NC1=O (centres undefined)	i	i	i	i	i	11
COCCCNC(=O)c1ccc(Cn2c(=O)[nH]c3ccccc3c2=O)cc1	i	i	i	i	nt	23
CC(=O)Nc1ccc(S(=O)(=O)CCC(=O)O)cc1	i	i	i	nt	i	i
Cc1cc(N2CCCCC2)nc(NCc2ccccc2)n1	i	i	i	nt	i	16
CSc1nc(C2CC2)cc(-c2cccs2)c1C#N	31.6	29.9	i	i	i	8.6
CCOC(=O)c1[nH]c(C)c(C(=O)OCCN2C(=O)c3ccccc3C2=O)c1C	i	i	i	i	i	33.9
O=C(Nc1ccc2nc(-c3ccco3)[nH]c2c1)c1cccs1	i	i	i	i	i	40
Nc1nonc1-c1nc2ccccc2n1Cc1ccc(F)cc1Cl	i	i	i	i	i	39
CCc1ccc(C2(C)SC(NC(C)=O)=NN2C(C)=O)cc1 (centres undefined)	nt	nt	nt	nt	i	nt
CCCCCCn1cnc2c(c1=O)c1nc3ccccc3nc1n2/N=C/c1ccco1	i	i	i	i	i	i
CC(C)(C)C(=O)NC(=S)Nc1ccccc1C(=O)Nc1ccccc1	nt	nt	nt	nt	i	nt
O=C(NCC1c2ccccc2CCN1C(=O)CN1C(=O)c2ccccc2C1=O)C1CCCCC1 (centres undefined)	i	i	i	nt	i	i
c1ccc(-c2nc(N3CCNCC3)nc3ccccc23)cc1	i	i	i	nt	i	4.4
O=C(COC(=O)CCNS(=O)(=O)c1ccc2c(c1)OCCO2)NC1CCCc2ccccc21 (centres undefined)	i	i	i	i	i	i
COC(=O)c1ccc(C(NC(=O)OCc2ccccc2)/C(C)=C/[C@@H](C)C(=O)NCc2cccnc2)cc1 (some centres undefined)	nt	nt	i	nt	nt	nt
Cc1[nH]c2ccc(-c3nnc(SCC(=O)c4ccc(F)cc4)o3)cc2c1C	i	i	i	i	i	26
COC(=O)C1=C(N)N(c2ccccc2C(F)(F)F)C2=C(C(=O)CCC2)C1c1ccc2c(c1)OCO2 (centres undefined)	i	i	i	nt	-4.31	i
COc1ccc2nc(SCC(=O)N3CCN(c4ccccc4F)CC3)c(C#N)cc2c1	i	i	i	nt	nt	i
O=C1OC(/C=C/c2ccc(Cl)cc2Cl)=NC/1=C\c1cccs1	nt	nt	nt	nt	i	nt
C=CCn1c(=O)c2ccccc2n2c(SCC(=O)/C(C#N)=C(\C)N)nnc12	i	i	i	i	i	i
CC1CCC(NC(=O)C2CCC(CNS(=O)(=O)c3cccc4nsnc34)CC2)CC1 (centres undefined)	i	i	nt	nt	nt	17.2
c1ccc(CN2c3ccccc3-c3nc4ccccc4n3C2c2ccccn2)cc1 (centres undefined)	i	i	i	nt	i	31.9
COc1cccc(N(C(=O)Cn2nnc(-c3ccc(C)cc3)n2)C(C(=O)NC(C)(C)C)c2c[nH]c3ccccc23)c1 (centres undefined)	nt	nt	nt	nt	i	nt
SMILES	Lung fibro prol	HUVEC prolif 384	MT1-MMP txn act	Jurkat viability	PTK2B oligo ant	H69AR inhibit
O=C(NCc1ccccn1)c1cc(-n2cnnc2)ccc1Cl	i	i	i	i	i	i
Cc1cc(C)c(C)c(C(=O)CSc2nnc(-c3ccc4[nH]c(C)c(C)c4c3)o2)c1C	44	i	i	nt	i	8.7
Cc1ccc(-c2onc3ccc(C=O)cc23)cc1	i	i	i	nt	i	33.4
Cc1ccc(S(=O)(=O)/N=C(\CCl)N2CCOCC2)cc1	i	i	i	nt	nt	1.2
COC(=O)c1ccc(NC(=O)c2sc3nc(-c4ccccc4)cn3c2C)cc1	i	i	i	i	-3.8	37
COc1ccc(NC(=O)CSc2nc3c(c(=O)n2-c2ccc(F)cc2)SCC3)cc1	i	i	i	i	nt	i
COc1cc(OC)cc(C(C(=O)NC2CCCCC2)N(C(=O)c2ccno2)c2ccccc2)c1 (centres undefined)	i	i	i	nt	-3.6	i
Cc1n[nH]c(C)c1N1C(=O)c2cccc3c(N4CCCCCC4)ccc(c23)C1=O	i	i	nt	i	i	35
COc1ccc(OC)c(-n2nnnc2SCC(=O)Nc2nc(C)c(C)s2)c1	i	i	i	i	i	20
O=S(=O)(c1cccc(NC(=S)Nc2ccc(Br)cc2Cl)c1)N1CCOCC1	nt	nt	nt	nt	i	nt
Cc1ccc(-c2cc(-c3ccc(F)cc3)nc(N)c2C#N)o1	i	i	i	i	i	14
CCN(CC)c1ccc(C(=O)OCc2cc(=O)oc3cc(O)ccc23)cc1	nt	nt	nt	nt	-3.1	nt
NC(=O)c1ccccc1N=Cc1ccccn1	nt	nt	nt	i	i	nt
C=C1CC2C=C(NC(C)=O)CC(C1)C2 (centres undefined)	i	i	i	i	i	i
CC(C)(C)C(=O)NC1CCN(S(=O)(=O)c2ccc(C(F)(F)F)cc2)CC1	i	i	i	nt	i	i
Cc1cnc(-c2nnc(N(C)C(=O)c3ccncc3)s2)cn1	i	i	i	i	nt	i
CCCCn1c(SCC(=O)Nc2cc(NC(=O)c3ccco3)ccc2C)nc2ccccc2c1=O	i	i	i	i	i	6.8
CN(C)c1ccc(C(CC(=O)O)NC(=O)c2ccc(Cl)cc2)cc1 (centres undefined)	i	i	i	i	i	i
Cc1onc(-c2ccccc2)c1C(=O)Nc1ccccc1N1CCOCC1	i	i	i	i	i	31.4
Cc1cccc(NC(=O)c2c(O)c3cccc4c3n(c2=O)CC4)c1	i	i	i	nt	nt	i
COc1cccc(C(=O)NCc2ccc(-c3nc4ccccc4s3)cc2)c1	nt	nt	nt	nt	i	nt
O=C(COC(=O)c1ccc(Br)o1)Nc1cccc(S(=O)(=O)N2CCCCCC2)c1	nt	nt	nt	nt	i	nt
COc1cc(C)c(CNc2ccc(OC)c(OC)c2)cc1C	nt	i	i	i	nt	36
COc1ccc(C(=O)Nc2ccc(Cl)c(Cl)c2)c(OC)n1	i	i	i	i	i	i
Cc1cc(NC(=O)CSc2nc(C3CC3)nc3sc(C)c(C)c23)no1	i	i	i	nt	i	24
SMILES	Lung fibro prol	HUVEC prolif 384	MT1-MMP txn act	Jurkat viability	PTK2B oligo ant	H69AR inhibit
COC(=O)NC1CSCC1OC(=O)CN1C(=O)c2ccccc2C1=O (centres undefined)	i	i	i	i	i	i
CN(C)/C=N/c1cnc(C(=O)c2ccc(Cl)cc2)n1C	i	i	i	i	i	i
Cc1cc2oc(=O)cc(COC(=O)c3cccc(N(C)C)c3)c2cc1C	i	i	i	i	nt	i
COC(=O)c1ccc(Cl)c(NC(=O)NC2CCCCC2)c1	i	i	i	i	i	29
Cc1ccc(NC(=O)COC(=O)/C(=C/c2cccs2)c2cccs2)cc1S(=O)(=O)N(C)C	nt	nt	nt	nt	i	nt
CCCCN1CCc2c1nc1ccc(Br)cc1c2N	28	13	i	nt	i	i
COc1ccc(-c2cn3c(C)c(C(=O)Nc4cccc(NC(C)=O)c4)sc3n2)cc1	i	23	i	i	i	26
